Data on six compounds can be found in ChEMBL document CHEMBL2062505, “Thermodynamic Investigation of Inhibitor Binding to 1-Deoxy-D-Xylulose-5-Phosphate Reductoisomerase” (ACS Med Chem Lett, 2012).

Molecules are shown by their SMILES.

The test system of test [1] is Escherichia coli. Nature of the test: Binding affinity to Escherichia coli DXR by isothermal titration […] assay in presence of 2 mM NADPH and 150 mM NaCl at 279 K and pH 7.6. In a few lines:
(§1)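 Isothermal titration calorimetry of inhibitor binding to E. coli DXR, run at 279 K with 2 mM NADPH and 150 mM NaCl. Titrations were done with Mg2+ or Mn2+ present, or with no divalent metal ion. Fitted curves gave ΔH and Ka, with ΔG and ΔS derived from them. Kd was taken as the inverse of Ka.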
In general terms: Isothermal titration calorimetry measures the heat released or taken up as one component is titrated into another.

Test [2] in a line: Inhibition of His6-tagged Plasmodium falciparum DXR expressed in Escherichia coli M15 using DXP as substrate preincubated for 5 mins.
Test [3] is described as follows: Inhibition of Escherichia coli DXR using DXP as substrate preincubated for 5 mins.
Test [4] has as its system Escherichia coli. Nature of the test: Binding affinity to Escherichia coli DXR by isothermal titration […] assay in presence of 2 mM NADPH and 150 mM NaCl at 279 K and pH 8.5. In a few lines:
as §1

Test [5] concerns Mycobacterium tuberculosis. Nature of the test: Binding affinity to Mycobacterium tuberculosis DXR by isothermal titration […] assay in presence of 2 mM NADPH and 150 mM NaCl at 279 K and pH 7.6.
The nature of test [6]: Inhibition of Mycobacterium tuberculosis DXR using DXP as substrate preincubated for 5 mins.
The subject of test [7] is Escherichia coli. Briefly: Binding affinity to Escherichia coli DXR by isothermal titration […] assay in presence of 2 mM NADPH and 150 mM NaCl at 279 K and pH 7.6 and Mg2+. In a few lines: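 Isothermal titration calorimetry of inhibitor titrated into E. coli DXR at 279 K, pH 7.6, with 2 mM NADPH, 150 mM NaCl and Mg2+. Ka and ΔH come from fitted titration curves, with ΔG and ΔS derived from them. Kd is taken as the inverse of Ka.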

The test system of the next test is Plasmodium falciparum. Briefly: Binding affinity to His6-tagged Plasmodium falciparum DXR expressed in Escherichia coli M15 by isothermal titration […] assay in presence of 2 mM NADPH and 150 mM NaCl at 279 K and pH 7.6. An outline of the steps:
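PfDXR gene cloned into pQE30, expressed in E. coli M15, and purified as His6-tagged protein. ITC run at 279 K, pH 7.6, with 2 mM Mn2+ and 2 mM NADPH. Ka and ΔH come from curve fitting, with Kd as the inverse of Ka.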

The subject of test [8] is Escherichia coli. Briefly: Binding affinity to Escherichia coli DXR by isothermal titration […] assay in presence of 2 mM NADPH and 150 mM NaCl at 279 K and pH 7.6 and Mn2+. An outline of the steps: (§2)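 Heat of inhibitor binding to E. coli DXR (EcDXR) was measured by isothermal titration calorimetry and fitted to binding curves. The fit gave the association constant Ka (M–1) and ΔH, with ΔG and ΔS also reported. Kd was taken as the inverse of Ka. The divalent metal ion (Mg2+ or Mn2+) was included in the titration.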

Test [9] relates to Escherichia coli. Briefly: Binding affinity to Escherichia coli DXR by isothermal titration […] assay in presence of 2 mM NADPH and 150 mM NaCl at 279 K and pH 8.5 and Mg2+. An outline of the steps: as §2

As to `O=c1ccc(-c2ccccc2)cn1O` [1-HYDROXY-5-PHENYLPYRIDIN-2(1H)-ONE], the Ka came out at 2.87 ×10⁵ /M in the test with Escherichia coli [1]; 2.55 ×10⁵ /M with Escherichia coli [4]; 3.42 ×10⁵ /M in test [5]; 1.72 ×10⁵ /M in the test on Escherichia coli [7]; 2.69 ×10⁵ /M with Plasmodium falciparum. Also, the inhibition constant Ki stood at 14600 nM in [2], 700 nM in [3] and 21800 nM in test [6].
Turning to `O=CN(O)CCCP(=O)(O)O` [FOSMIDOMYCIN], the Ka in test [5] is 3.45 ×10⁶ /M; with Escherichia coli [8], 7.35 ×10⁶ /M; in the test on Escherichia coli [7] it was 6.67 ×10⁶ /M; in the test with Escherichia coli [9], 5.6 ×10⁶ /M; in the test with Plasmodium falciparum, 1.28 ×10⁷ /M.
As to `O=P(O)(O)Cc1ccc(-c2ccccc2)cn1`, the Ki in test [2] stood at 1100 nM; in [3], 420 nM; in test [6], 3200 nM. In addition, the Ka in test [5] amounted to 4.44 ×10⁵ /M; in the test with Escherichia coli [7], 4.83 ×10⁵ /M; with Plasmodium falciparum, 4.67 ×10⁵ /M.
Consider `O=CN(O)CCC(c1ccc(Cl)c(Cl)c1)P(=O)(O)O` (centres undefined), for which the Ki in test [2] was 15 nM; in [3], 58 nM; in test [6], 1200 nM. Also, the Ka in test [5] came out at 2.08 ×10⁶ /M; with Escherichia coli [7] it was 3.03 ×10⁶ /M; with Plasmodium falciparum, 3.13 ×10⁶ /M.
For the compound `CC(=O)N(O)CCCP(=O)(O)O` [FR-900098], the Ki in test [2] is 11 nM; in [3], 19 nM; in [6], 130 nM. Further, the Ka is 1.79 ×10⁶ /M in [5], 7.14 ×10⁶ /M in the test with Escherichia coli [7] and 1.28 ×10⁷ /M in the test with Plasmodium falciparum.
For the compound `O=P(O)(O)Cc1ccccn1` [PYRIDIN-2-YLMETHYLPHOSPHONIC ACID], the Ka is 4.31 ×10⁵ /M with Escherichia coli [1]; 4.89 ×10⁵ /M with Escherichia coli [4]; 6.29 ×10⁵ /M in test [5]; 4.93 ×10⁵ /M in the test with Escherichia coli [7]; 8.77 ×10⁵ /M with Plasmodium falciparum. Also, the results for the Ki in test [2], in [3] and in test [6] were 3300 nM, 2300 nM and 1600 nM, respectively.

For orientation: Ki means the equilibrium dissociation constant of an inhibitor or competing ligand from its target. Low readings indicate tighter binding, high ones weaker binding.
